Assay outcomes: PubChem, Broad Institute
This is a sample that favours compounds with a hit; in the whole collection about 2.1% have one here.
C2C12 statin – protects C2C12 myotubes from simvastatin toxicity | hit rate 0.78% among 330,000 | rescue of ATP level, % at 7.49 µM | ATP luminescence, 48 h; scaled: DMSO 0, geranylgeraniol control 100;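 active = mean ATP rescue above about 67%, or every replicate alone reaching that limit, limit read from the data, passing the limit was not always enough; inconclusive = no clear call, values can overlap the other calls; inactive = mean under the limit and some replicate under it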;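 also: myotubes were challenged with 10 µM simvastatin during compound exposure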
Cneo AK release – causes C. neoformans cell lysis. adenylate kinase release luminescence, 4 h; normalised: neutral wells 0, clomiphene wells 100. hit rate 0.2% among 360,000. AID 651654. lysis activity, % at 15 µM;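 active = mean lysis activity across replicates of at least 80%, whatever share of replicates individually reach that level; inactive = mean lysis activity below 80%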
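Schedule: static 4 h at 37 °C with compound, 1 h detection; system: C. neoformans cells; benchmarks: Clomiphene as positive control; buffer or medium: fresh YPD medium; measure: luminescence rise reflecting yeast cell lysis; measured by: luminescent adenylate kinase detection reagent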
Xi reactivation – reactivates the inactive X chromosome in mouse fibroblasts; XiGFP mouse fibroblasts, % GFP-positive cells imaging, 3 d; cells co-treated with 5-aza-dC sensitizer; scaled so ellipticine positive control = 100%; activation, % at 7.58 µM; hit rate 0.055% among 360,000; AID 743238;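 active = mean normalized replicate activation at least 10% and every replicate at or above 10%; inconclusive = only one of the two criteria met; inactive = mean below 10% and not all replicates reach 10%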;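 also: 0% = median of on-plate neutral control wells and 100% = ellipticine 6 µM median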
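Material: SV40-immortalized XiGFP fibroblast cells, line 68-5-11 | Buffer or medium: DMEM containing 5-aza-dC | Dosing: One concentration, pinned | Times: 3 d treatment, 15 min room-temperature fixation | Controls: Ellipticine 6 µM positive control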
DENV2 CPE rescue – inhibitors of DENV2 cytopathic effect. hit rate 1.7% among 350,000. AID 651640. CPE inhibition, % at 9.99 µM. DENV2-infected cells, cytopathic effect rescue, plate reader; in the data active = CPE inhibition above about 20%, passing the limit was not always enough; inconclusive = no clear call, values can overlap the other calls; tested in BHK-21 cells;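 also: 0% = median of neutral control wells and 100% = median of positive control wells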
* = called active by the depositor; ? = inconclusive; nt = no result given.

SMILES | C2C12 statin | Cneo AK release | Xi reactivation | DENV2 CPE rescue
C[C@H]1CN([C@@H](C)CO)C(=O)c2cccc(NC(=O)Nc3ccccc3)c2O[C@@H]1CN(C)S(=O)(=O)c1cn(C)cn1 | nt | 2 | 0 | 47*
COCC#Cc1cnc2c(c1)C(=O)N([C@@H](C)CO)C[C@@H](C)[C@@H](CN(C)C(=O)C1CC1)O2 | 13 | 87* | 0 | 9
CCCC(CCC(=O)Nc1ccc(C(=O)OC)cc1)C(=O)O (stereo unspecified) | -2 | 0 | nt | nt
COc1ccccc1CNC(=O)C[C@@H]1CC[C@@H]2[C@H](COC[C@@H](O)CN2Cc2ccccc2)O1 | -20 | 109* | 0 | 3
Cc1ccccc1S(=O)(=O)N1CC[C@@H]2[C@H]1c1cc(-c3ccc(C#N)cc3)ccc1N[C@@H]2CO | -12 | 1 | 0 | 77*
O=C(NCc1ccccc1F)[C@H]1N[C@H]2c3ccc(-c4ccccc4F)c(=O)n3C[C@H]2[C@@H]1CO | -22 | 3 | 0 | 82*
O=C(C[C@@H]1CC[C@@H]2[C@H](COC[C@H](O)CN2C(=O)c2ccc3c(c2)OCO3)O1)NCCN1CCCC1 | nt | nt | 0 | 31*
C[C@H]1CN([C@@H](C)CO)C(=O)c2cc(NC(=O)C3CC3)ccc2O[C@@H]1CN(C)Cc1ccc(C(F)(F)F)cc1 | 4 | -7 | 0 | -6
O=C(N[C@@H]1CC[C@H](CC(=O)N2CCC(Cc3ccccc3)CC2)O[C@H]1CO)c1cnccn1 | 10 | 0 | -1 | -1
Nc1ccc(CC(N)c2csc(Nc3cc(Oc4ccccc4)ncn3)n2)cc1 (stereo unspecified) | 8 | 2 | 0 | 46*
C[C@H](NC(=O)C[C@H]1C[C@@H]2c3cc(NC(=O)CN(C)C)ccc3O[C@@H]2[C@H](CO)O1)c1ccccc1 | 1 | 8 | 0 | 1
CCOc1cc(/C=C2\C(=O)N(c3ccc(C(N)=O)cc3)N=C2C)ccc1OC(=O)c1cccs1 | 103* | -4 | nt | nt
CC=Cc1ccc2n(c1=O)C[C@@H]1[C@@H](CO)[C@H](C(=O)NCc3ccc4c(c3)OCO4)[C@H]2N1C(=O)CC (mixture of isomers) | 13 | 53 | 0 | -3
O=C(CNC(=O)N1CC(=O)Nc2ccccc21)NCc1ccc(F)cc1 | 1 | 0 | 0 | 113*
CN(C)CCCNC(=O)C[C@@H]1CC[C@H](NS(=O)(=O)c2ccc(F)cc2)[C@H](CO)O1 | -3 | 63 | 0 | ?
CC(C)(C)CNC(=O)c1ccc2c(c1)S(=O)(=O)c1cc(Cl)ccc1C2=O | -15 | 3 | 0 | 6
O=C(NCC1CC1)[C@@H]1[C@@H](CO)[C@@H]2Cn3c(cccc3=O)[C@@H]2N1Cc1cncnc1 | -9 | -1 | 0 | 18
O=C(Nc1cccc(C(F)(F)F)c1)OCCN1CCN(Cc2ccccc2)CCC1=O | nt | -1 | 0 | 70*
Cc1ccc(S(=O)(=O)Nc2ccc3c(c2)C(=O)N([C@H](C)CO)C[C@@H](C)[C@@H](CN(C)Cc2ccc4c(c2)OCO4)OCCCC[C@@H](C)O3)cc1 | 32 | -1 | -1 | -12
O=C(Cc1cccs1)NNC(=S)NC(=O)c1ccccc1 | nt | nt | 0 | 9
CCC(=O)N1CC[C@@H]2[C@H]1c1cc(-c3ccc(C(=O)N(C)C)cc3)ccc1N[C@@H]2CO | -49 | 5 | 0 | ?
O=C(C[C@@H]1CC[C@@H](NC(=O)Cc2cccnc2)[C@@H](CO)O1)Nc1ccccc1 | nt | nt | 0 | -2
C[C@H](O)C#Cc1ccc([C@H]2[C@@H](CO)N3CCCCN(C(=O)Nc4ccccc4)C[C@@H]23)cc1 | -2 | -2 | 0 | 23*
CN(CC(=O)Nc1ccc(Cl)cc1)C(=O)CCc1nc2sc3c(c2c(=O)[nH]1)CCCC3 | 6 | 3 | 0 | 31*
Cc1ccccc1-c1ccc([C@@H]2[C@@H](CO)N3CCCCN(CC4CC4)C[C@H]23)cc1 | -4 | 50 | 0 | 52*
SMILES | C2C12 statin | Cneo AK release | Xi reactivation | DENV2 CPE rescue
O=C(C[C@H]1CC[C@@H]2NC[C@H](O)COC[C@H]2O1)NCCc1ccccc1 | -13 | 1 | 0 | 25*
C[C@@H]1CN([C@H](C)CO)C(=O)c2cc(NC(=O)Nc3ccccc3)ccc2O[C@@H](C)CCCCO[C@@H]1CN(C)C(=O)C1CCCCC1 | nt | 0 | nt | 71*
O=C(NC(Cc1c[nH]c2ccccc12)C(=O)O)c1ccco1 (stereo unspecified) | 84* | -16 | nt | nt
CNC[C@@H]1OCCCC[C@H](C)Oc2ccc(NS(C)(=O)=O)cc2C(=O)N([C@@H](C)CO)C[C@H]1C | -39 | -1 | -1 | 6
CC(C)NC(=O)N(C)C[C@H]1OCCCC[C@H](C)Oc2ccc(NC(=O)Cc3ccccc3)cc2C(=O)N([C@H](C)CO)C[C@@H]1C | nt | 2 | 0 | 16
COCC(=O)NC[C@H]1N[C@H](CO)[C@@H]1c1ccc(C2=CCCC2)cc1 | -20 | 108* | 0 | 5
COc1ccc(NC(=O)Nc2ccc3c(c2)CC(=O)N([C@H](C)CO)C[C@@H](C)[C@@H](CN(C)S(=O)(=O)c2ccc(OC)cc2)O3)cc1 | 8 | -1 | 0 | 40*
CCCNC(=O)Nc1ccc2c(c1)OC[C@H](C)N(C(=O)CC)C[C@@H](C)[C@@H](OC)CN(C)C2=O | -1 | 41 | 0 | 4
C[C@H](CO)N1C[C@H](C)[C@@H](CN(C)C(=O)C2CC2)Oc2cc(C#Cc3ccccc3)ccc2S1(=O)=O | -2 | -3 | 0 | 174*
C[C@@H]1CN([C@@H](C)CO)C(=O)c2cc(NC(=O)CCC(F)(F)F)ccc2O[C@H]1CN(C)C(=O)Nc1ccc(C(F)(F)F)cc1 | -9 | 2 | 0 | 3
CC(C)[C@H](NC(=O)c1ccccc1)C(=O)N1CCC[C@H]1C(=O)NCCc1ccccc1Cl | nt | nt | 0 | 4
CO[C@H]1CN(C)C(=O)c2cc(NS(=O)(=O)c3cccc(F)c3)ccc2OC[C@H](C)N(Cc2cc(F)ccc2F)C[C@@H]1C | 22 | 1 | 0 | -9
O=C(Nc1ccccc1)c1nc[nH]c1C(=O)NCCCCNC(=O)c1[nH]cnc1C(=O)Nc1ccccc1 | -57 | 0 | 0 | -4
COc1ccc2c3c([nH]c2c1)[C@H](CO)N(Cc1ccccc1)CC31CN(C)C1 | nt | nt | 0 | 4
CNC[C@@H]1OCCCC[C@@H](C)Oc2ccc(NC(=O)Nc3c(C)noc3C)cc2C(=O)N([C@H](C)CO)C[C@H]1C | -25 | -5 | -1 | 22*
Cc1noc(C)c1S(=O)(=O)Nc1ccc2c(c1)C(=O)N([C@@H](C)CO)C[C@H](C)[C@H](CN(C)C(=O)CCCN(C)C)OCCCC[C@@H](C)O2 | nt | -8 | 0 | -6
COCCOC(=O)c1c(C)n(C)c2ccc(OC(=O)c3c(OC)cccc3OC)cc12 | -16 | -2 | 0 | 9
C[C@@H]1CCCCO[C@@H](CN(C)C(=O)Nc2ccc(F)cc2)[C@H](C)CN([C@H](C)CO)C(=O)c2cc(NS(=O)(=O)c3cccs3)ccc2O1 | nt | -3 | 0 | -12
